Results collected from several papers.
VASP: Vasodilator-stimulated phosphoprotein (VASP, Homo sapiens, UniProt P50552)
ABHD6: Monoacylglycerol lipase ABHD6 (ABHD6, Homo sapiens, UniProt Q9BV23)
HTR5A: 5-hydroxytryptamine receptor 5A (HTR5A, Homo sapiens, UniProt P47898)

CC(=O)N[C@@H](CO)C(=O)N[C@@H](Cc1ccccc1)C(=O)N[C@@H](CCC(=O)O)C(=O)N[C@@H](Cc1ccccc1Cl)C(=O)N1CCC[C@H]1C(=O)N1CCC[C@H]1C(=O)N1CCC[C@H]1C(=O)N1CCC[C@H]1C(=O)N[C@H](C(=O)N[C@@H](CCC(=O)O)C(=O)N[C@@H](CC(=O)O)C(=O)N[C@@H](CCC(=O)O)C(=O)N[C@@H](CC(C)C)C(N)=O)[C@@H](C)O gave a Kd of 1500 nM (VASP; binding, fluorescence).
For CN(C(=O)Oc1nsnc1N1CCOCC1)C1CCCCCCC1, the IC50 was 44 nM (ABHD6; enzyme activity, inhibitor, fluorescence; lysate).
CC(CCc1ccc(O)cc1)NCCc1ccc(O)c(O)c1 (stereo not shown) has an IC50 of 2420 nM (D(4) dopamine receptor (DRD4, Homo sapiens, UniProt P21917); ligand displacement, radioligand).
The Ki of O=P(O)(O)Oc1ccccc1OP(=O)(O)O is reported as 18000 nM (Signal transducer and activator of transcription 6, SH2 (Homo sapiens, UniProt P42226); ligand displacement, FP).
For CC(=O)N[C@@H](Cc1ccccc1Cl)C(=O)N1CCC[C@H]1C(=O)N1CCC[C@H]1C(=O)N1CCC[C@H]1C(=O)N1CCC[C@H]1C(=O)O, the Kd was 13000 nM (VASP; binding, fluorescence).
For CN1CCc2c(c3ccccc3n2Cc2ccccc2)C1, the Ki was 130 nM (HTR5A; ligand displacement, radioligand).
With C[C@H](N)Cn1ncc2ccc3c(c21)CCCO3 the IC50 was greater than 100000 nM (D(4) dopamine receptor (DRD4, Homo sapiens, UniProt P21917, del265-296); ligand displacement, radioligand).
With C=C1CC1CC(=O)SCCNC(=O)CCNC(=O)[C@H](O)C(C)(C)COP(=O)(O)OP(=O)(O)OC[C@H]1O[C@@H](n2cnc3c(N)ncnc32)[C@H](O)[C@@H]1OP(=O)(O)O (mixture of isomers) the Kd was roughly 22500 nM (IVD (Homo sapiens, UniProt P26440); binding, absorbance).
For CNc1nc2cc(OCCCCN3CCN(c4cccc(Cl)c4Cl)CC3)ccc2s1, the Ki was 1300 nM (HTR5A; ligand displacement, radioligand).
CN(C(=O)Oc1nsnc1N1CCCCC1)C1CCCCCC1 gave an IC50 of 42.7 nM (ABHD6; enzyme activity, inhibitor, fluorescence; lysate).
With C[C@@H](NC(=O)C[C@@H](N)Cc1ccc(O)cc1)C(=O)NCC(=O)N[C@@H](Cc1ccccc1)C(=O)NNC(=O)[C@H](Cc1ccccc1)NC(=O)CNC(=O)[C@@H](C)NC(=O)C[C@@H](N)Cc1ccc(O)cc1 the IC50 was 135 nM (Mu-type opioid receptor (Oprm1, Rattus norvegicus, UniProt P33535); ligand displacement, radioligand).
For COc1ccc(N(C)C(=O)Oc2nsnc2N2CCCCC2)cc1, the IC50 was 263 nM (ABHD6; enzyme activity, inhibitor, fluorescence; lysate).
O=C(Nc1cccc(-c2ccn3c(CC4CC4)nnc3c2C(F)(F)F)c1)c1ccc(S(=O)(=O)F)cc1 has an EC50 of greater than 50100 nM (Metabotropic glutamate receptor 8 (GRM8, Homo sapiens, UniProt O00222); calcium signal, agonist).
